{"data": "Experimental data of several laboratories"}
{"Compound": "CCc1cc(C(=O)NC)c2nccc(N3CCc4c(cc(Cn5ccnc5)cc4-c4cn(C)nc4C(F)(F)F)C3=O)c2c1", "host": "male CD-1 mouse", "sample": "plasma", "route": "intravenous", "dose": "3 mg/kg", "measurement": "MRT(0-inf)", "result": "0.5 h"}
{"Compound": "COc1ccc2cc(CCC[18F])ccc2c1", "host": "male BALB/c mouse", "sample": "plasma", "route": "intravenous", "measurement": "MRT", "result": "0.698 h"}
{"Compound": "Cc1cc(NC(=O)c2cccc3cc(-c4cccc5[nH]nc(N)c45)ccc23)ccc1F", "host": "male CD-1 mouse", "sample": "brain", "route": "oral", "dose": "10 mg/kg", "measurement": "MRT(0-inf)", "result": "3.74 h"}
{"Compound": "CC1(C)CC[C@]2(C(=O)O)CC[C@]3(C)C(=CC[C@@H]4[C@@]5(C)C[C@@H](O)[C@H](OC(=O)/C=C/c6ccc(O)cc6)C(C)(C)[C@@H]5CC[C@]43C)[C@@H]2C1 (relative stereo)", "host": "mouse", "sample": "plasma", "route": "intraperitoneal", "dose": "85 µmol/kg", "setting": "single dose", "measurement": "MRT(0-inf)", "result": "11.9 h"}
{"Compound": "CNC(=O)c1cc(OC)cc2c(N3CCc4c(cc(Cn5ccnc5)cc4-c4cn(C)nc4C(F)(F)F)C3=O)ccnc12", "host": "male CD-1 mouse", "sample": "plasma", "route": "oral", "dose": "50 mg/kg", "measurement": "MRT(0-inf)", "result": "2 h"}
{"Compound": "COc1nc(-c2cc(C)c(N[C@@H](C)c3cc(F)cc(F)c3)nn2)ccc1-n1cnc(C)c1", "host": "male CD-1 mouse", "sample": "plasma", "route": "intravenous", "dose": "1 mg/kg", "setting": "single dose", "measurement": "MRT(0-t)", "result": "3.3 h"}
{"Compound": "CC(C)(Nc1nc(-c2ccccn2)nc2ccccc12)c1ccccn1", "host": "female BALB/c mouse", "sample": "plasma", "route": "intravenous", "dose": "1 mg/kg", "measurement": "MRT(0-inf)", "result": "1.2 h"}
{"Compound": "CCc1cc(OC)c2nccc(N3CCc4c(cc(Cn5ccnc5)cc4-c4cn(C)nc4C(F)(F)F)C3=O)c2c1", "host": "male CD-1 mouse", "sample": "plasma", "route": "intravenous", "dose": "3 mg/kg", "measurement": "MRT(0-inf)", "result": "0.7 h"}
{"Compound": "c1ccc(-c2nc(N3CCC(c4ccccn4)C3)c3ccccc3n2)nc1 (centres unmarked)", "host": "female BALB/c mouse", "sample": "plasma", "route": "oral", "dose": "12.5 mg/kg", "measurement": "MRT(0-t)", "result": "5.1 h"}
{"Compound": "COc1nc(-c2cc(C)c(N[C@@H](C)c3c(F)cc(F)cc3F)nn2)ccc1-n1cnc(C)c1", "host": "male CD-1 mouse", "sample": "plasma", "route": "oral", "dose": "5 mg/kg", "setting": "single dose", "measurement": "MRT(0-t)", "result": "5.24 h"}
{"Compound": "COc1cc(C2Oc3cc([C@H]4Oc5cc(O)cc(O)c5C(=O)[C@@H]4O)ccc3OC2CO)ccc1O (some centres unmarked)", "host": "male CD-1 mouse", "sample": "plasma", "route": "intravenous", "dose": "2 mg/kg", "measurement": "MRT(0-inf)", "result": "0.103 h"}
